The source made the active and inactive calls. The calls are words filed in the database; no cut-off is given here.
Legend:
MCF7 = test: Antiproliferative activity against […] human MCF7 cells assessed as inhibition of cell growth incubated for 72 hrs by alamar blue assay; type: functional, cell-based; settings: MCF7, 72 h
Procedure, shortened: (§1)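 Cells seeded 24 h before treatment (HL-60 4 × 10⁴, MCF-7 5 × 10³ per well), then given medium, vehicle (1% ethanol v/v) or serial dilutions (eight concentrations) for 72 h. Alamar Blue (10% v/v) added for 3–5 h at 37 °C in the dark, fluorescence read at ex 530/em 590 nm. Viability expressed relative to vehicle (100%), IC50 from dose–response curves; three experiments in triplicate.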

HT-29 [1] = test: Antiproliferative activity against combretastatin A-4 resistant human HT-29 cells assessed as inhibition of cell growth incubated for 72 hrs by SRB assay; type: functional, cell-based; settings: HT-29, 72 h
Procedure, shortened: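 HT-29 (DMEM Glutamax, 10% FBS) seeded at 1 × 10⁴ cells/well, treated after 24 h with vehicle (1% ethanol v/v) or serial dilutions (eight concentrations) for 72 h; viability measured by sulforhodamine B protocol. Percent viability relative to vehicle control, IC50 from dose–response curves; mean of three experiments in triplicate.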

HL-60 = test: Antiproliferative activity against […] human HL-60 cells assessed as inhibition of cell growth incubated for 72 hrs by alamar blue assay; type: functional, cell-based; settings: HL-60, 72 h; procedure, shortened: as §1
Tubulin (Bos taurus) = Tubulin (Bos taurus) (UniProt Q6B856+Q862L2+Q862F3); test: Inhibition of bovine tubulin polymerisation assessed as fold reduction in Vmax at 10 uM measured every 30 secs for 30 mins by spectrophotometric method relative to control; type: protein assay
[2] = tested on: Panel NCI-60 (60 carcinoma cell lines); test: Antiproliferative activity against human panel NCI-60 (60 carcinoma cell lines) assessed as inhibition of cell growth at 10 uM incubated for 72 hrs by SRB assay; type: functional, cell-based
HT-29 [3] = test: Induction of cell cycle arrest in human HT-29 cells assessed as accumulation of cells at G2/M phase at 1 uM incubated for 24 hrs in presence of 2,3-bis(amino((2-aminophenyl)thio)methylene)succinonitrile by RAase A/PI staining based flow cytometry analysis (reference value: 16%); type: functional
HT-29 [4] = test: Induction of cell cycle arrest in human HT-29 cells assessed as accumulation of cells at G0/G1 phase at 1 uM incubated for 24 hrs in presence of 2,3-bis(amino((2aminophenyl)thio)methylene)succinonitrile by RAase A/PI staining based flow cytometry analysis (reference value: 57%); type: functional
Tubulin (Homo sapiens) = Tubulin (Homo sapiens) (UniProt P68371+Q9H4B7+P0DPH7+P68366+Q13509+Q71U36+P04350+Q3ZCM7+P07437+P68363+Q9BQE3+Q6PEY2+Q13885+Q9BVA1+Q9BUF5); test: Induction of microtubule disruption in human HT-29 cells assessed as effect on microtubule organization at 1 uM incubated for 16 hrs by immunofluorescence based confocal microscopic analysis; type: cell-based
HT-29 [5] = test: Induction of cell cycle arrest in human HT-29 cells assessed as accumulation of cells at G0/G1 phase at 1 uM incubated for 24 hrs by RAase A/PI staining based flow cytometry analysis (reference value: 57%); type: functional
[6] = molecular target: Tubulin beta (Homo sapiens) (UniProt P68371+Q9H4B7+Q13509+P04350+Q3ZCM7+P07437+Q13885+Q9BVA1+Q9BUF5+A6NNZ2); test: Binding affinity to colchicine binding site of beta-tubulin in human MCF7 cells assessed as inhibition of beta-tubulin-EBI adduct formation at 10 uM pretreated for 2 hrs followed by EBI addition and measured after 1.5 hrs by Western blot analysis; type: cell-based; settings: time 3.5 hrs
Procedure, shortened: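 Cells seeded at 5 × 10⁴/well, grown overnight, treated with vehicle (0.1% ethanol v/v) or compound (10 µM) for 2 h, then EBI (100 µM) added for 1.5 h. Cells washed with ice-cold PBS, lysed in Laemmli buffer, run on SDS-PAGE, blotted and probed for β-tubulin to detect the faster-migrating β-tubulin–EBI adduct; GAPDH reprobe for loading; three independent experiments.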

HT-29 [7] = test: Induction of cell cycle arrest in human HT-29 cells assessed as accumulation of cells at G2/M phase at 1 uM incubated for 24 hrs by RAase A/PI staining based flow cytometry analysis (reference value: 16%); type: functional

Row | SMILES | IC50 (MCF7) | IC50 (HT-29 [1]) | IC50 (HL-60) | other results
1 | COc1cc(N2C(=O)C(Oc3ccccc3)C2c2ccc(SC)cc2)cc(OC)c1OC (mixture of isomers) | 152 nM | 336 nM | 388 nM | –
2 | CCSc1ccc(C2C(Oc3ccccc3)C(=O)N2c2cc(OC)c(OC)c(OC)c2)cc1 (mixture of isomers) | 210 nM | 632 nM | 508 nM | –
3 | CCOc1ccc(C2C(O)C(=O)N2c2cc(OC)c(OC)c(OC)c2)cc1 (mixture of isomers) | 7 nM | 15 nM | 11 nM | –
4 | COc1cc(N2C(=O)C(c3ccccc3)C2c2ccc(O)cc2)cc(OC)c1OC (mixture of isomers) | > 50000 nM | > 50000 nM | > 50000 nM | –
5 | COc1ccc(C2CC(=O)N2c2cc(OC)c(OC)c(OC)c2)cc1O (racemic) | 6 nM | 521 nM | 8 nM | –
6 | COc1ccc(C2CC(=O)N2c2cc(OC)c(OC)c(OC)c2)cc1 (racemic) | – | 65 nM | 76 nM | –
7 | COc1ccc(C2C(Cl)C(=O)N2c2cc(OC)c(OC)c(OC)c2)cc1 (racemic) | 56 nM | 135 nM | 161 nM | –
8 | C=CC1C(=O)N(c2cc(OC)c(OC)c(OC)c2)C1c1ccc(SC)cc1 (racemic) | 51 nM | 113 nM | 61 nM | fold change (FC) (Tubulin (Bos taurus)): 3.4
9 | COc1cc(N2C(=O)CC2c2ccc(SC)cc2)cc(OC)c1OC (racemic) | 67 nM | 108 nM | 69 nM | –
10 | C=CC1C(=O)N(c2cc(OC)c(OC)c(OC)c2)C1c1ccc(SCC)cc1 (racemic) | 181 nM | 257 nM | 320 nM | –
11 | COc1cc(N2C(=O)C(C3CC3)C2c2ccc(SC)cc2)cc(OC)c1OC (racemic) | 131 nM | 204 nM | 279 nM | –
12 | COc1ccc(C2C(Oc3ccccc3)C(=O)N2c2cc(OC)c(OC)c(OC)c2)cc1 (racemic) | 23 nM | 52 nM | 19 nM | –
13 | CCOc1ccc(C2C(Oc3ccccc3)C(=O)N2c2cc(OC)c(OC)c(OC)c2)cc1 (racemic) | 69 nM | 388 nM | 494 nM | –
14 | CCSc1ccc(C2C(Cl)C(=O)N2c2cc(OC)c(OC)c(OC)c2)cc1 (racemic) | 251 nM | 238 nM | 385 nM | –
15 | COc1ccc(C2C(O)C(=O)N2c2cc(OC)c(OC)c(OC)c2)cc1O (racemic) | 3 nM | 463 nM | 5 nM | –
16 | CCOc1ccc(C2C(Cl)C(=O)N2c2cc(OC)c(OC)c(OC)c2)cc1 (racemic) | 87 nM | 203 nM | 209 nM | –

Row | SMILES | IC50 (MCF7) | IC50 (HT-29 [1]) | IC50 (HL-60) | other results
17 | CCSc1ccc(C2N(c3cc(OC)c(OC)c(OC)c3)C(=O)C2(Cl)Cl)cc1 (racemic) | 660 nM | 554 nM | 481 nM | –
18 | CCSc1ccc(C2C(C3CC3)C(=O)N2c2cc(OC)c(OC)c(OC)c2)cc1 (racemic) | 606 nM | 1560 nM | 803 nM | –
19 | CCSc1ccc(C2CC(=O)N2c2cc(OC)c(OC)c(OC)c2)cc1 (racemic) | 141 nM | 311 nM | 204 nM | –
20 | CCSc1ccc(C2C(c3ccccc3)C(=O)N2c2cc(OC)c(OC)c(OC)c2)cc1 (racemic) | 380 nM | 3140 nM | 430 nM | –
21 | CCOc1ccc(C2CC(=O)N2c2cc(OC)c(OC)c(OC)c2)cc1 (racemic) | 64 nM | 65 nM | 88 nM | –
22 | CCOc1ccc(C2N(c3cc(OC)c(OC)c(OC)c3)C(=O)C2(Cl)Cl)cc1 (racemic) | 270 nM | 325 nM | 182 nM | –
23 | COc1cc(N2C(=O)C(Cl)C2c2ccc(SC)cc2)cc(OC)c1OC (racemic) | 73 nM | 137 nM | 522 nM | inhibition [2]: Active; fold change (FC) (Tubulin (Bos taurus)): 2
24 | C=CC1C(=O)N(c2cc(OC)c(OC)c(OC)c2)C1c1ccc(OC)cc1 (racemic) | 17 nM | 10 nM | 33 nM | –
25 | C=CC1C(=O)N(c2cc(OC)c(OC)c(OC)c2)C1c1ccc(OCC)cc1 (racemic) | 14 nM | 97 nM | 35 nM | –
26 | COc1cc(N2C(=O)C(Cl)(Cl)C2c2ccc(SC)cc2)cc(OC)c1OC (racemic) | 291 nM | 306 nM | 223 nM | –
27 | COc1ccc(C2N(c3cc(OC)c(OC)c(OC)c3)C(=O)C2(Cl)Cl)cc1 (racemic) | 133 nM | 271 nM | 144 nM | –
28 | CCSc1ccc(C2C(O)C(=O)N2c2cc(OC)c(OC)c(OC)c2)cc1 (racemic) | 6 nM | 12 nM | 16 nM | –
29 | CCOc1ccc(C2C(c3ccccc3)C(=O)N2c2cc(OC)c(OC)c(OC)c2)cc1 (racemic) | 50 nM | 75 nM | 74 nM | –
30 | COc1ccc(C2C(O)C(=O)N2c2cc(OC)c(OC)c(OC)c2)cc1 (racemic) | 4 nM | 12 nM | 13 nM | –
31 | COc1ccc([C@@H]2[C@@H](Oc3ccccc3)C(=O)N2c2cc(OC)c(OC)c(OC)c2)cc1O (relative stereo) | 23 nM | 692 nM | 7 nM | –
32 | COc1ccc(/C=C\c2cc(OC)c(OC)c(OC)c2)cc1O [COMBRETASTATIN A4] | 3.5 nM | 4160 nM | 1.9 nM | Activity (HT-29 [3]): 50%; Activity (HT-29 [4]): 14%; Activity (Tubulin (Homo sapiens)): inactive; Activity (HT-29 [5]): 52%; inhibition [6]: Active; Activity (HT-29 [7]): 15%; fold change (FC) (Tubulin (Bos taurus)): 2

Reference: ChEMBL document CHEMBL5252538, “β-Lactam analogues of combretastatin A-4 prevent metabolic inactivation by glucuronidation in chemoresistant HT-29 colon cancer cells” (Eur J Med Chem, 2017)
